pIC50: −log10 of the molar value.
Assays:
Assay type in all cases: functional, cell-based; call rule not given here
MCF7 = assay: Cytotoxicity against estrogen receptor-positive human MCF7 cells by MTT assay; conditions: for pIC50: Homo sapiens, MCF7, read-out: IC50
In short: (§1)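 MTT read-out after 72 h continuous exposure of human breast cancer cells to compound. Each assay run in duplicate; IC50 taken from three independent experiments and reported as mean SEM. Chlorambucil served as positive control.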

MDA-MB-468 = assay: Cytotoxicity against estrogen receptor-negative human MDA-MB-468 cells by MTT assay; conditions: for pIC50: Homo sapiens, MDA-MB-468, read-out: IC50; for IC50: mda-mb-468; in short: as §1
[1] = Cytotoxicity against estrogen receptor-negative human MDA-MB-436 cells by MTT assay; conditions: for pIC50: Homo sapiens, MDA-MB-436, read-out: IC50; for IC50: mda-mb-436; in short: as §1
MDA-MB-231 = assay: Cytotoxicity against estrogen receptor-negative human MDA-MB-231 cells by MTT assay; conditions: for pIC50: Homo sapiens, MDA-MB-231, read-out: IC50; for IC50: mda-mb-231; in short: as §1

Row | Structure (SMILES) | pIC50 (MCF7) | pIC50 (MDA-MB-468) | pIC50 [1] | pIC50 (MDA-MB-231) | IC50 (MDA-MB-468) | IC50 [1] | IC50 (MDA-MB-231) | IC50 (MCF7; mcf7)
1 | O=C(O)CCCc1ccc(N(CCCl)CCCl)cc1 [CHLORAMBUCIL] | 3.88 | 3.83 | 3.88 | 3.86 | – | – | – | –
2 | COC(=O)[C@H](Cc1ccc(O)cc1)NC(=O)CCCCCCCCCCNC(=O)CCCc1ccc(N(CCCl)CCCl)cc1 | 4.17 | – | – | – | Not Active | Not Active | Not Active | –
3 | O=C(CCCc1ccc(N(CCCl)CCCl)cc1)NCCCCCC(=O)N[C@@H](CO)Cc1ccc(O)cc1 | 4.17 | – | – | – | – | – | – | –
4 | O=C(CCCc1ccc(N(CCCl)CCCl)cc1)N[C@@H](CO)Cc1ccc(O)cc1 | 4.50 | – | – | 4.53 | – | – | – | –
5 | O=C(CCCc1ccc(N(CCCl)CCCl)cc1)NCCCCCCCCCCC(=O)N[C@@H](CO)Cc1ccc(O)cc1 | 4.79 | – | – | – | – | – | Not Active | –
6 | COC(=O)[C@@H](Cc1ccc(O)cc1)NC(=O)CCCc1ccc(N(CCCl)CCCl)cc1 | 4.30 | – | – | 4.33 | – | – | – | –
7 | COC(=O)[C@H](Cc1ccc(O)cc1)NC(=O)CCCCCNC(=O)CCCc1ccc(N(CCCl)CCCl)cc1 | 4.59 | 4.23 | 4.83 | 4.43 | – | – | – | –
8 | O=C(CCCc1ccc(N(CCCl)CCCl)cc1)N[C@H](CO)Cc1ccc(O)cc1 | 4.47 | 4.26 | 4.61 | 4.40 | – | – | – | –
9 | COC(=O)[C@@H](Cc1ccc(O)cc1)NC(=O)CCCCCCCCCCNC(=O)CCCc1ccc(N(CCCl)CCCl)cc1 | – | – | – | – | – | – | Not Active | Not Active
10 | COC(=O)[C@@H](Cc1ccc(O)cc1)NC(=O)CCCCCNC(=O)CCCc1ccc(N(CCCl)CCCl)cc1 | 3.82 | – | – | – | – | – | – | –
11 | O=C(CCCc1ccc(N(CCCl)CCCl)cc1)NCCCCCC(=O)N[C@H](CO)Cc1ccc(O)cc1 | 4.21 | 4.11 | 4.54 | 4.26 | – | – | – | –
12 | O=C(CCCc1ccc(N(CCCl)CCCl)cc1)NCCCCCCCCCCC(=O)N[C@H](CO)Cc1ccc(O)cc1 | 4.71 | – | – | – | Not Active | Not Active | Not Active | –
13 | COC(=O)[C@H](Cc1ccc(O)cc1)NC(=O)CCCc1ccc(N(CCCl)CCCl)cc1 | 4.50 | 4.20 | 4.81 | 4.42 | – | – | – | –
